This is an account of results in the M2OR odorant receptor database.

Structures are written as SMILES.

Test [1] addresses UniProt E9PXN3. Particulars: stereoisomer not certain. Put shortly:
(§1)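 Transient luciferase assays in mammalian cell lines were common, though methods varied by source. The values come from published papers and their supplementary material, with extra details from the original authors when needed. Responsive refers to a measured signal the original authors judged statistically different from baseline, and non-responsive (inactive) to the remainder.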

Test [2] has as its target UniProt Q7TRM0. Particulars: stereoisomer not certain. Summed up: as §1
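Also: active if original authors judged signal statistically different from baseline.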

UniProt E9PXN3, sequence (E9PXN3 as listed by the source): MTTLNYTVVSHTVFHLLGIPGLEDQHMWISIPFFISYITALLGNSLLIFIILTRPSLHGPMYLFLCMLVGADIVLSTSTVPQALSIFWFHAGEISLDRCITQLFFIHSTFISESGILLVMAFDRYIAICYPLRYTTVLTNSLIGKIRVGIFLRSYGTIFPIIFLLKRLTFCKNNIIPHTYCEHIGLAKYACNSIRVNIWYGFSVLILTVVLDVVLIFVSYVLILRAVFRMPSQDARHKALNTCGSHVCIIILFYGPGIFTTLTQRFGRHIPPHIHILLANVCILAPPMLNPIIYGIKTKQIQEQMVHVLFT
UniProt Q7TRM0, sequence (Q7TRM0 as listed by the source): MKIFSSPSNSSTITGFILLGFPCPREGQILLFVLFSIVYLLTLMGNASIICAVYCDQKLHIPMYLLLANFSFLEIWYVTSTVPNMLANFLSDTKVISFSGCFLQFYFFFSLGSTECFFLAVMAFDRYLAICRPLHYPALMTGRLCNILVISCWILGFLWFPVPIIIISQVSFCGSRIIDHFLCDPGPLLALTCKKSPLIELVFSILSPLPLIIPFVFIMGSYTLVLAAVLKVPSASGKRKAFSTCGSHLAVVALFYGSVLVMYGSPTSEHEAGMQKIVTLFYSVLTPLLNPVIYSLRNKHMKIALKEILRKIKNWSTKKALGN

Regarding `O=C(O)CCCCCCCBr`, the “odorant receptor agonist call” value in test [1] and in test [2] was “inactive” throughout.
